These results are taken from ChEMBL document CHEMBL4130464, “Cytotoxic Prenylated Stilbenes Isolated from Macaranga tanarius” (J Nat Prod, 2017).

pEC50: −log10 of the molar value. Non-standard residues stand in square brackets, D forms with d. Residues, ends and D or L forms follow the SMILES beside them. *: point of attachment. Dolaproine = CO[C@@H]([C@@H]1CCCN1)[C@@H](C)C(=O)O; Dil = CC[C@H](C)[C@H](NC)[C@@H](CC(=O)O)OC; X1 = C[C@@H](N*)[C@@H](O)c1ccccc1; NMeV = CN[C@H](C(=O)O)C(C)C Some results are limits rather than exact numbers.

The test system of one assay is A549. Kind of assay: Antiproliferative activity against human A549 cells after 72 hrs by MTS assay. It is filed as functional, cell-based. As to conditions: A549, 72 h. The procedure, abridged: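 A549 human lung cancer cells (ATCC) grown in RPMI 1640 with 10% FCS and 1% glutamine at 37 °C, 5% CO2. Cells seeded at 2.5 × 10^3 per well and cultured 24 h, then treated at 1 and 10 μM final for 72 h. […] added for 2 h, absorbance read at 490 nm. Cytotoxicity index (OD490treated/OD490control × 100) taken from three experiments.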
A general note: Tetrazolium assays rely on reduction of a dye to a coloured formazan, in cell work by metabolically active cells.

Another assay has as its system U-87 MG. Put plainly: Antiproliferative activity against human U87 cells after 72 hrs by MTS assay. It is filed as functional, cell-based, U-87MG ATCC. The procedure, abridged:
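U87 human glioblastoma cells (ATCC) kept in DMEM with 10% FCS and 1% glutamine at 37 °C, 5% CO2. Seeded at 2.5 × 10^3 cells/well, exposed after 24 h to compounds at 1 and 10 μM final for 72 h. […] added 2 h before reading absorbance at 490 nm. Percent cytotoxicity index (treated/control OD490 × 100) from three experiments.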

One may read the pEC50 as the EC50 on a negative log10 scale, so that one unit is a factor of ten. Higher therefore signals a small EC50. Consider `COc1cc(/C=C/c2cc(O)c(CC=C(C)C)c(O)c2)cc2c1O[C@]1(C)CC[C@@H](O)C(C)(C)[C@H]1C2` [SCHWEINFURTHIN F], for which the pEC50 in the assay with A549 is 5.82; in the assay with U-87 MG, 6.62.
As for `CC[C@H](C)[C@@H]([C@@H](CC(=O)N1CCC[C@H]1[C@H](OC)[C@@H](C)C(=O)N[C@H](C)[C@@H](O)c1ccccc1)OC)N(C)C(=O)[C@@H](NC(=O)[C@@H](NC)C(C)C)C(C)C` (H-[NMeV]V[Dil][Dolaproine]-X1), the pEC50 in the assay on A549 is 9.30; with U-87 MG, 9.70.
On the same counts, the results for `CC(C)=CCC/C(C)=C/CC/C(C)=C/Cc1c(O)cc(/C=C/c2ccc(O)c(O)c2)cc1O` are less than 5.00 and 7.60.
Consider `CC(C)=CCc1c(O)cc(/C=C/c2cc(O)c3c(c2)C[C@@H]2C(C)(C)[C@H](O)[C@H](O)C[C@@]2(C)O3)cc1O` [VEDELIANIN], for which the pEC50 in the assay with A549 is 6.72; in the assay on U-87 MG, 7.52.
On the same counts, the results for `C/C(=C\Cc1cc(/C=C/c2cc(O)c3c(c2)OC(C)(C)[C@@H](O)C3)cc(O)c1O)CCC(O)C(C)(C)O` (stereo partly drawn) are less than 5.00 and 6.30.
`CC(C)=CCC/C(C)=C/Cc1cc(/C=C/c2cc(O)cc(Oc3ccc4c(c3)O[C@H](c3ccc(C/C=C(\C)CCC=C(C)C)c(O)c3O)[C@@H]4O)c2)cc(O)c1O`: the pEC50 in the assay on A549 and with U-87 MG was less than 5.00 each time.
With `CC(C)=CCc1c(O)cc(/C=C/c2cc(O)c(O)c(C/C=C(\C)CCC(O)C(C)(C)O)c2)cc1O` (stereo not drawn), the negative-log EC50 (pEC50) in the assay with A549 was less than 5.00; in the assay with U-87 MG, 7.00.
On the same counts, the results for `CC(C)=CCC/C(C)=C/Cc1cc(/C=C/c2cc(O)c3c(c2)OC(C)(C)[C@@H](O)C3)cc(O)c1O` are 6.14 and 6.60.
As to `CC(C)=CCC/C(C)=C/Cc1cc(/C=C/c2cc(O)c(CC=C(C)C)c(O)c2)cc(O)c1O` [MAPPAIN], the pEC50 was 5.15 with A549 and 5.27 in the assay on U-87 MG.
The like results for `CC(C)=CCC[C@]1(C)Oc2c(O)cc(/C=C/c3cc(O)c4c(c3)OC(C)(C)C(O)C4)cc2C[C@@H]1O` (stereo partly drawn) were, in that order, 6.62 and 6.35.
Consider `CC(C)=CCc1c(O)cc(/C=C/c2cc(O)c3c(c2)C[C@@H]2C(C)(C)[C@H](O)CC[C@@]2(C)O3)cc1O` [SCHWEINFURTHIN G], for which the values for the pEC50 in the assay on A549 and with U-87 MG were 6.10 and 7.35, respectively.
Regarding `CC(C)=CCc1c(O)cc(/C=C/c2cc(O)c3c(c2)C[C@@H]2C(C)(C)[C@H](O)C[C@H](O)[C@@]2(C)O3)cc1O`, the pEC50 was less than 5.00 with A549 and 7.30 with U-87 MG.
The like results for `COc1cc(/C=C/c2cc(O)c(CC=C(C)C)c(O)c2)cc(C/C=C(\C)CCC=C(C)C)c1O` were, in that order, less than 5.00 and 5.15.
On the same counts, the results for `COc1cc(/C=C/c2cc(O)c(CC=C(C)C)c(O)c2)cc2c1O[C@]1(C)C[C@@H](O)[C@@H](O)C(C)(C)[C@H]1C2` [SCHWEINFURTHIN E] are 6.59 and 6.70.
